Published values collected from several papers.
Compare with care: the assays were run in different laboratories. ≈ marks a conversion by molar mass, not a printed value.

| SMILES | tested on | assay | test system | conditions | endpoint | result |
| --- | --- | --- | --- | --- | --- | --- |
| COc1ccc(C2c3c(C)nn(-c4ccccc4)c3NN2C(=O)c2ccncc2)cc1 (stereo not shown) | Cryptococcus neoformans | microbial growth | – | clinical isolate | MIC | > 100 µg/mL |
| C=C(F)C(=O)N1CCN(c2nc(OC[C@@H]3CCCN3C)nc3c2CCN(c2cccc4cccc(Cl)c24)C3)C[C@@H]1CC#N | SW756 | cell growth or viability, ATP luminescence | – | – | IC50 | 888 nM |
| Cc1nn(-c2ccccc2)c2c1C(c1ccc(O)cc1)N(C(=O)c1ccncc1)N2 (stereo not shown) | Cryptococcus neoformans | microbial growth | – | clinical isolate | MIC | > 100 µg/mL |
| O=C1C(Br)=C(Br)C(=O)c2ccccc21 | Nakaseomyces glabratus | microbial growth, broth dilution | ATCC2001 | 24 h | MIC | 6.25 µg/mL (≈ 19.8 µM) |
| COc1ccc2c(C(=O)c3c(F)c(F)c(F)c(F)c3F)c(-c3ccc(OC)c(O)c3)[nH]c2c1 | – | tubulin polymerisation, inhibitor, absorbance | – | – | IC50 | > 20000 nM |
| Nc1ccc(/C=C/C(=O)N2CCc3c(oc4c(-c5ccc(F)cc5)cc(-c5ccc(C(=O)N6CCC(F)(F)CC6)nn5)cc34)C2)cn1 | ASPC1 | cell growth or viability, CCK-8 | – | 72 h | IC50 | 340 nM |
| C=CC(=O)NC1CCN(c2ncc3ncnc(Nc4ccc(Oc5ccc6c(c5)ncn6C)c(C)c4)c3n2)CC1 | SNU-182 | cell growth or viability | – | – | EC50 | 0.191 nM |
| Cc1nn(-c2ccccc2)c2c1C(c1ccco1)N(C(=O)c1ccncc1)N2 (stereo not shown) | Cryptococcus neoformans | microbial growth | – | clinical isolate | MIC | 2 µg/mL (≈ 5.39 µM) |
| CC(C)=CCCC(C)=CC=O (mixture of isomers) | Cryptococcus neoformans | microbial killing, broth dilution | – | clinical isolate | MFC | 1600 µg/mL |
| C=CC(=O)N1CCN(c2nc(=O)n(-c3c(C)ccnc3C(C)C)c3nc(-c4c(O)cccc4F)c(F)cc23)[C@@H](C)C1 | NCI-H358 | cell growth or viability, ATP luminescence | – | – | IC50 | 44.1 nM |
| Cc1c(C(=O)O)ccc2c3n(nc12)[C@@H]1[C@H](C3)N(CC2CC2)[C@@]2(C(=O)Nc3cc(Cl)ccc32)[C@H]1c1cccc(Cl)c1F | SW982 | cell growth or viability, resazurin | – | – | GI50 | 0.34 nM |
| COc1cc2nc(N3CCN(C(=O)C4COc5ccccc5O4)CC3)nc(N)c2cc1OC (stereo not shown) | CNE-2 | cell growth or viability, MTT | – | 48 h | IC50 | 30700 nM |
| Cc1nn(-c2ccccc2)c2c1C(c1ccc(Cl)cc1)N(C(=O)c1ccncc1)N2 (stereo not shown) | Cryptococcus neoformans | microbial growth | – | clinical isolate | MIC | 32 µg/mL (≈ 76.9 µM) |
